Results from different studies.
Protocols differ between the studies behind these lines.
Target: Muscle, skeletal receptor tyrosine-protein kinase (MUSK, Homo sapiens, UniProt O15146)
One construct used (O15146 24-869): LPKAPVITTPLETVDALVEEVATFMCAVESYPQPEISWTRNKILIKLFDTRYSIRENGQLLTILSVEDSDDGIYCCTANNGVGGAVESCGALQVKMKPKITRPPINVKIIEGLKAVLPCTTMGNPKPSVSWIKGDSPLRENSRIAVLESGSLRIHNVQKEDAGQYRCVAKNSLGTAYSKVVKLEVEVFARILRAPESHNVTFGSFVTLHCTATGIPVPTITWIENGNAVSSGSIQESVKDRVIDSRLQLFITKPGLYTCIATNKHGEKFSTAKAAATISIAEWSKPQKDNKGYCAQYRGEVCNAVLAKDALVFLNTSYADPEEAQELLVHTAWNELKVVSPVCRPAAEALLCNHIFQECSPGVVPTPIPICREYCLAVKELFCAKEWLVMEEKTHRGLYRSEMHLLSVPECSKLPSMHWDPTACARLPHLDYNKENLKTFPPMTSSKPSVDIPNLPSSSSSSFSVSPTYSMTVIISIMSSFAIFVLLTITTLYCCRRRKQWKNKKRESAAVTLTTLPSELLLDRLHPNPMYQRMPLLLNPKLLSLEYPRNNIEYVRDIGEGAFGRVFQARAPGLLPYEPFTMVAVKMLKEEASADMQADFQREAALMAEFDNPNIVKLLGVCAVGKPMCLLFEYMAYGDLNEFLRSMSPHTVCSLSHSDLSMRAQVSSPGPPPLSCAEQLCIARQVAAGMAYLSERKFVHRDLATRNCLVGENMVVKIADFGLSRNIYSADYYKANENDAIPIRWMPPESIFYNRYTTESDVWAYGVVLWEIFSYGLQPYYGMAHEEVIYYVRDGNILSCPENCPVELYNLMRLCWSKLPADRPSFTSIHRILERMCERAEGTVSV

| Compound | observed | action | technique | tested at | endpoint | value |
| --- | --- | --- | --- | --- | --- | --- |
| C=CC(=O)N1CCC([C@@H]2CCNc3c(C(N)=O)c(-c4ccc(Oc5ccccc5)cc4)nn32)CC1 | enzyme activity | inhibitor |  | 1 µM | inhibition | 16% |
| CCCCC(=O)Nc1ccc(-c2ccc3ncn(CCC)c(=O)c3c2)cn1 | binding |  | competition with immobilised ligand | 0.5 µM | remaining binding | 93% |
| C1=C/COCc2cc(ccc2OCCN2CCCC2)Nc2nccc(n2)-c2cccc(c2)COC/1 | binding |  |  | 0.1 µM | remaining binding | 89% |
| CN1CCN(C(=O)c2ccc(NC(=O)Nc3ccc(N(C)c4ccnc(Nc5ccc(CS(C)(=O)=O)cc5)n4)cc3)cc2)CC1 | binding |  | competition with immobilised ligand | 1 µM | remaining binding | 11% |
| CC(C)S(=O)(=O)c1ccc2nccc(Nc3ccc4sc(C5CCCC5)nc4c3)c2c1 | enzyme activity | inhibitor |  | 1 µM | activity vs control | 101% |
| CO[C@@H]1[C@H](N(C)C(=O)c2ccccc2)C[C@H]2O[C@]1(C)n1c3ccccc3c3c4c(c5c6ccccc6n2c5c31)C(=O)NC4 | enzyme activity | inhibitor |  | 1 µM | inhibition | 0% |
| C#Cc1cc(-c2cc(Nc3nc(N[C@@H](C)c4ccc(F)cn4)ncc3Cl)n[nH]2)ccc1C=O | enzyme activity | inhibitor |  | 0.2 µM | inhibition | 100% |
| Cc1ccc(NC(=O)c2ccnc(C(F)(F)F)c2)cc1-c1cc(OCCO)nc(N2CCOCC2)c1 | binding |  | competition with immobilised ligand | 1 µM | remaining binding | 91% |
